For test [1], the system named is DU-145. Nature of the test: Cytotoxicity against human DU145 cells after 96 hrs by trypan blue exclusion assay. The class given is functional, cell-based. The note with it: Homo sapiens, DU-145, 96 h. The procedure, abridged: (§1)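 Cells grown in DMEM or RPMI with 10% FBS and penicillin-streptomycin, seeded at 1.0 × 10⁵ cells/mL/well in 6-well dishes. Compound added at a range of concentrations 24 h after seeding. Viable cells counted by trypan blue exclusion from duplicate wells after 96 h of exposure; dose-response end point.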

Test [2] deals with K562. Nature of the test: Cytotoxicity against human K562 cells after 96 hrs by trypan blue exclusion assay. The class given is functional, cell-based. The note with it: Homo sapiens, K562, 96 h. The procedure, abridged:
as §1

By IC50 is commonly meant the midpoint of a concentration-inhibition curve. Low values mean inhibition by little substance, high ones a need for much substance. On to `COC(=O)C(C)(C)Nc1cc(CS(=O)(=O)/C=C/c2c(OC)cc(OC)cc2OC)ccc1OC`, for which the half-inhibitory concentration (IC50) came to 2500 nM in test [1] and 800 nM in test [2].

Take `COc1cc(OC)c(/C=C/S(=O)(=O)Cc2ccc(Br)c(N)c2)c(OC)c1`: the IC50 in test [1] and in test [2] was 750 nM throughout.

Take `COc1ccc(CS(=O)(=O)/C=C/c2c(OC)cc(O)cc2OC)cc1N`: the IC50 in test [1] was found to be 200 nM; in test [2], 300 nM.

In the case of `COc1ccc(CS(=O)(=O)/C=C/c2ccccc2OC)cc1N`, the concentration for half-maximal inhibition (IC50) in test [1] and in test [2] was 7500 nM throughout.

As for `COc1cc(OC)c(/C=C/S(=O)(=O)Cc2ccc(OC)c(NC(C)(C)C(=O)O)c2)c(OC)c1`, the IC50 in test [1] worked out at 150 nM; in test [2], 7.5 nM.

With `COC(=O)CNc1cc(CS(=O)(=O)/C=C/c2cc(OC)c(OC)c(OC)c2)ccc1OC`, the figures for the IC50 in test [1] and in test [2] were 75000 nM and 30000 nM, respectively.

For the molecule `COc1cc(OC)c(/C=C/S(=O)(=O)Cc2ccc(OC)c(NC(C(=O)O)c3ccc(Br)cc3)c2)c(OC)c1` (configuration not stated), the IC50 in test [1] came out at 300 nM; in test [2] it was 200 nM.

With `COc1ccc(CS(=O)(=O)/C=C/c2c(OC)cc(OCCCC(=O)O)cc2OC)cc1N`, the IC50 in test [1] was found to be 25000 nM; in test [2], 20000 nM.

In the case of `COc1cc(OC)c(/C=C/S(=O)(=O)Cc2ccc(OC)c(NC(C(=O)O)C(F)(F)F)c2)c(OC)c1` (configuration not stated), the IC50 is 20 nM in test [1] and 75 nM in test [2].

Turning to `COc1cc(OC)c(/C=C/S(=O)(=O)Cc2ccc(OC)c(NC(C(=O)O)c3ccc(F)cc3)c2)c(OC)c1` (configuration not stated), the IC50 in test [1] stood at 150 nM; in test [2], 80 nM.

In the case of `COc1ccc(/C=C/S(=O)(=O)Cc2ccc(OC)c([N+](=O)[O-])c2)cc1`, the IC50 in test [1] and in test [2] was 25000 nM in each case.

In the case of `COc1ccc(CS(=O)(=O)/C=C/c2c(OC)cccc2OC)c(N)c1`, the IC50 in test [1] and in test [2] was 750 nM throughout.

In the case of `COC(=O)C(F)(F)Nc1cc(CS(=O)(=O)/C=C/c2c(OC)cc(OC)cc2OC)ccc1OC`, the IC50 in test [1] and in test [2] was 250 nM in each case.

As to `COc1ccccc1/C=C/S(=O)(=O)Cc1ccc(OC)c([N+](=O)[O-])c1`, the IC50 in test [1] and in test [2] was 20000 nM in each case.

With `COc1cc(OC)c(/C=C/S(=O)(=O)Cc2ccc(OC)c(NCCC(=O)O)c2)c(OC)c1`, the IC50 in test [1] and in test [2] was 5000 nM each time.

Consider `COc1ccc(CS(=O)(=O)/C=C/c2cc(OC)c(OC)cc2OC)cc1N`, for which the IC50 in test [1] and in test [2] was 250 nM throughout.

Consider `COc1ccc(N)cc1CS(=O)(=O)/C=C/c1c(OC)cccc1OC`, for which the IC50 in test [1] and in test [2] was 25000 nM each time.

As to `COc1cc(OC)c(/C=C/S(=O)(=O)Cc2ccc(Cl)cc2N)c(OC)c1`, the half-inhibitory concentration (IC50) in test [1] and in test [2] was 2500 nM in each case.

`COc1cc(OC)c(/C=C/[S+]([O-])Cc2ccc(OC)c(N)c2)c(OC)c1` (configuration not stated): the values for the IC50 in test [1] and in test [2] were 40 nM and 20 nM, respectively.

In the case of `COC(=O)CCNc1cc(CS(=O)(=O)/C=C/c2c(OC)cc(OC)cc2OC)ccc1OC`, the results for the IC50 in test [1] and in test [2] were 1500 nM and 1000 nM, respectively.

Consider `COc1cc(OC)c(/C=C/[S+]([O-])Cc2ccc(OC)c([N+](=O)[O-])c2)c(OC)c1` (configuration not stated), for which the IC50 in test [1] and in test [2] was 15000 nM throughout.

Take `COc1cc(OC)c(/C=C/S(=O)(=O)Cc2ccc(Cl)c(N)c2)c(OC)c1`: the IC50 in test [1] and in test [2] was 10 nM each time.

`COC(=O)CNc1cc(CS(=O)(=O)/C=C/c2c(OC)cc(OC)cc2OC)ccc1OC`: the IC50 in test [1] and in test [2] was 100 nM throughout.

For the molecule `COc1cc(OC)c(/C=C/S(=O)(=O)Cc2cc(N)ccc2OC)c(OC)c1`, the IC50 in test [1] and in test [2] was 7500 nM throughout.

As for `COc1cc(OC)c(/C=C/S(=O)(=O)Cc2ccc(OC)c(NCC(=O)O)c2)c(OC)c1` [RIGOSERTIB], the results for the half-inhibitory concentration (IC50) in test [1] and in test [2] were 75 nM and 7.5 nM, respectively.

Take `COc1cc(OC)c(/C=C/S(=O)(=O)Cc2ccc(Br)c([N+](=O)[O-])c2)c(OC)c1`: the concentration for half-maximal inhibition (IC50) in test [1] and in test [2] was 25000 nM each time.

For the origin of these results see ChEMBL document CHEMBL2010670, “Discovery of a clinical stage multi-kinase inhibitor sodium (E)-2-{2-methoxy-5-[(2',4',6'-trimethoxystyrylsulfonyl)methyl]phenylamino}acetate (ON 01910.Na): synthesis, structure-activity relationship, and biological activity” (J Med Chem, 2011).
